Compound activity from PubChem.
DTT redox prof = compounds producing H2O2 with reducing agent – biochemical, NIH compound library profiling, artefact control for MLSCN library redox annotation, primary screen; DTT-dependent redox cycling H2O2, phenol red/HRP absorbance; 100% = 100 µM peroxide control, 0% = buffer; AID 878, 2007; activation, % at 10 µM; 200,000 compounds, 0.03% hits;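 active = activation of at least 50% relative to the plate's high and low controls in the primary single-dose screen; inactive = activation below 50%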;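 also: compound incubated with DTT at 0.8 mM final as the reducing agent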
G6PDH CS = L. mesenteroides G6PDH inhibitors, counter-screen for G6PDH-coupled screening assays, biochemical, Leuconostoc mesenteroides enzyme; Purified L. mesenteroides G6PDH, diaphorase/resazurin coupled fluorescence, 45 min; AID 1020, 2008; glucose-6-phosphate dehydrogenase [Leuconostoc mesenteroides]; inhibition, % at 5 µM; 200,000 compounds, 0.12% hits
Diaph inh CS = diaphorase inhibitors and chemical oxidizers, primary screen, counter-screen for diaphorase-coupled primary assays, biochemical, uHTS, resorufin fluorescence | inhibition, % at 20 µM | diaphorase resazurin-to-resorufin fluorescence, NADH, 16 min; bacterial (C. kluyveri) enzyme, not human | AID 1217, 2008 | 190,000 compounds, 0.69% hits;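 active = primary screen inhibition at 20 µM above a set limit, cut at about 50% in these data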;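 also: plate controls were DMSO with full reaction for no effect and wells lacking NADH for full effect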
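Assay system: diaphorase enzyme from Clostridium kluyveri. Quantity: enzyme working solution with 0.14 U/mL diaphorase. Schedule: reaction incubation of 16 min at room temperature. Technique: resorufin fluorescence, excitation 544 nm, emission 590 nm. Controls: No-NADH positive control and DMSO neutral control.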
PfGluPho inh = PfG6PD enzyme inhibitors, primary screen, biochemical, fluorescence intensity, uHTS | glucose-6-phosphate dehydrogenase-6-phosphogluconolactonase (Plasmodium falciparum 3D7) | 350,000 compounds, 0.78% hits | inhibition, % at 20 µM | PfGluPho enzyme, NADPH resazurin-diaphorase fluorescence;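 active = inhibition reaching at least a set limit at 20 µM in the primary screen, cut at about 59% in these data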;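 also: 0% = DMSO wells with substrate and 100% = DMSO wells lacking glucose-6-phosphate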
Lmaj promast = Leishmania major promastigote growth inhibition, primary screen. Leishmania major promastigotes, resazurin fluorescence viability. inhibition, % at 10 µM. 200,000 compounds, 9% hits. AID 1063, 2008;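 also: promastigotes grown with compound for 44 hours at 28 °C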
Diaphorase act = compounds boosting diaphorase resazurin reduction – biochemical, uHTS, resorufin fluorescence, counter-screen for diaphorase-coupled primary assays, primary screen; Diaphorase/resazurin coupled assay, 16 min; stronger effect = higher value; 1 = vehicle wells, 0 = NADH-free wells; activation factor at 20 µM; 190,000 compounds, 0.005% hits;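 active = diaphorase activity raised at least twofold by the compound at 20 µM; inactive = activation factor below 2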
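test system = bacterial diaphorase enzyme (C. kluyveri) | quantity = enzyme 0.07 U/mL final | reagent = NADH substrate 0.114 mM plus resazurin dye 0.1 mM, final | incubation = 16 min enzyme reaction, ambient temperature | buffer or medium = HEPES pH 7.4 buffer with MgCl2 and Tween 20 | signal = fluorescence of resorufin, 544 nm excitation, 590 nm emission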
* hit, by the source's call; . = no result given. The sample as a whole holds a higher share of hits than the screen did. Rule as the data show it, unless noted: active = inhibition above about 50%; inactive = the rest.

SMILES	DTT redox prof	G6PDH CS	Diaph inh CS	PfGluPho inh	Lmaj promast	Diaphorase act
c1ccc2c(c1)[nH]c1c(N3CCOCC3)ncnc12	-0.6	-13.7	2.5	11.2	15.3	1
CC(C)(C)N(NC(=O)Nc1ccc(Cl)c(Cl)c1)C(=O)c1ccccc1	1.3	0.6	13.8	-9.3	12.4	0.9
CNC(=S)N(Cc1cccs1)Cc1cc2ccc(OC)cc2[nH]c1=O	-0.4	-20.1	30.3	16.9	70.3*	0.7
COc1ccc(S(=O)(=O)NCC(c2cccnc2)N2CCN(C)CC2)cc1OC (centres undefined)	.	.	.	-7.5	.	.
Cc1cc(NC(=O)c2ccccc2-c2ccccc2)ccc1Br	-0.8	-7.1	19.8	27.4	80.5*	0.8
O=C(CCc1nc(-c2ccc(Cl)cc2)no1)NC1CCCC1	.	.	.	1.8	.	.
CCOc1ccc(S(=O)(=O)N/N=C2/CC(c3ccccc3)Oc3ccccc32)cc1 (centres undefined)	0.2	3.6	16.3	-9.2	50.2*	0.8
Cc1ccc(CC(=O)N2CCN(C(=O)C3CCCO3)CC2)cc1 (centres undefined)	.	.	.	-3.7	.	.
Cc1onc(-c2ccccc2)c1C(=O)N1CCCc2ccccc21	2.2	6.3	21.2	13.5	98.4*	0.8
Cc1cnc(NC(=O)c2cc3c(C)nn(Cc4ccccc4Cl)c3s2)s1	-0.2	-18.4	6.8	0.1	60.1*	0.9
Cc1occc1C(=O)NNC(=O)COc1ccc(Br)cc1Br	-0.1	-0.8	2.5	-2.2	-4.8	1
CN(c1cccc(NC(=O)CN(c2cccc(Cl)c2)S(=O)(=O)c2ccc(Cl)cc2)c1)S(C)(=O)=O	0.5	-1.0	22.6	9.4	72.2*	0.8
Cc1ccc(NC2=C/C(=N/S(=O)(=O)c3cccs3)c3ccccc3C2=O)cc1	-0.9	50.4*	15.6	29.9	99.1*	0.8
O=C(NC1CCCC1)C(c1ccc(Cl)cc1)N(Cc1ccc(F)cc1)C(=O)CCl (centres undefined)	0.0	-12.5	0.0	-2.7	100.4*	1
O=C(O)c1cc(N2N=C(C(F)(F)F)/C(=C/C=C/c3ccco3)C2=O)ccc1Cl	-1.1	18.7	56.0*	27.1	-12.5	0.4
O=C(c1cc(-c2ccccn2)nc2c(Cl)cccc12)N1CCN(C(=O)C2CCCO2)CC1 (centres undefined)	1.5	4.3	8.1	4.8	8.5	0.9
Cc1nnc(SCC(=O)Nc2ccc(Cl)cn2)s1	0.2	-5.9	11.4	5.5	56.6*	0.9
Cc1onc(-c2c(F)cccc2Cl)c1C(=O)Nc1sc2c(c1C(N)=O)CCC2	0.1	-6.1	25.6	3.2	63.3*	0.7
CC1(C)CC(=O)C2=C(C1)OC(N)=C(C#N)C2Cc1ccccc1 (centres undefined)	0.1	-10.1	27.0	-11.4	-1.0	0.7
CC(C)c1onc(C(=O)NCc2ccc(Cl)cc2)c1[N+](=O)[O-]	0.1	-17.1	13.4	-5.1	-9.0	0.9
CCN(CC)c1ccc(/C=C/C(=O)c2cccnc2)cc1	-10.2	8.3	17.1	7.3	49.2	0.8
COc1ccc2[nH]c(=O)c(CN(Cc3cccs3)C(=S)Nc3ccccc3)cc2c1	-0.1	-15.3	18.8	.	98.0*	0.8
O=S(=O)(NCC1OCCc2ccccc21)c1ccc(S(=O)(=O)N2CCOCC2)cc1 (centres undefined)	1.0	8.9	15.3	-16.4	19.2	0.8
O=C1c2cccc3cc([N+](=O)[O-])cc(c23)C(=O)N1c1ccccc1O	-0.2	15.7	33.2	3.1	98.2*	0.7
COc1ccc(-c2nc3ccccc3n2OCC(=O)O)cc1	0.0	4.2	3.2	20.9	-1.1	1
SMILES	DTT redox prof	G6PDH CS	Diaph inh CS	PfGluPho inh	Lmaj promast	Diaphorase act
CCN(CCNC(=O)C1CCCN(Cc2nc(-c3ccc(OC)cc3)oc2C)C1)c1ccccc1 (centres undefined)	1.6	-6.8	4.6	18.7	50.7*	1
Cc1sc(NC(=O)c2ccco2)c(C(c2ccccc2)N2CCC(C)CC2)c1C (centres undefined)	0.9	5.7	9.2	19.7	37.3	0.9
Cc1ccc(C(=O)O)cc1NC(=S)NC(=O)c1ccc(COc2ccccc2)cc1	.	.	.	-18.2	.	.
Cc1ccc(NC(=O)c2ccc(Cl)c(S(=O)(=O)N3CCCCCC3)c2)nc1	.	.	.	9.0	.	.
CC(C)c1ccc(-c2csc3ncnc(N4CCN(C)CC4)c23)cc1	.	.	.	-7.8	.	.
Oc1ccc2ccccc2c1C=NCc1cn2ccsc2n1	2.8	25.6	13.9	6.3	95.2*	0.9
CCOc1ccccc1N1CCN(CC(=O)Nc2nccs2)CC1	.	.	.	-5.1	.	.
Cc1ccccc1-c1nn(-c2ccc(F)cc2F)cc1CNCCCN(C)C	-1.9	10.6	-56.1	-13.8	100.2*	1.6
COC(=O)c1c(NC(=O)C2CC=CCC2C(=O)O)sc2c1CCCCC2 (centres undefined)	.	.	.	-18.4	.	.
CCOC(=O)c1c(NC(=O)c2ccco2)n(C2CCCCC2)c2nc3ccccc3nc12	-4.7	37.6	69.3*	30.2	99.7*	0.3
COc1cc(C(=O)Nc2nc3ccc(S(=O)(=O)N4CCOCC4)cc3s2)cc(OC)c1OC	4.0	-27.0	14.5	-22.1	61.2*	0.9
Cc1ccc(N(C(=O)c2nsc(Cl)c2Cl)C(C(=O)NC2CCCC2)c2ccc(O)cc2)cc1C (centres undefined)	-0.7	-5.9	23.2	13.5	76.4*	0.8
COc1ccc(/C=C/C(=O)c2ccccc2)cc1COc1ccc(F)cc1	-4.2	-1.4	16.6	9.4	60.3*	0.8
Cc1cccc(C(=O)OCC(=O)c2ccc(CC(=O)N3CCOCC3)s2)c1C	.	.	.	-0.4	.	.
O=C(c1ccccc1)N1CCN(c2ncnc3sc4c(c23)CCC4)CC1	0.5	19.5	14.6	0.3	62.7*	0.9
CCn1c2ccccc2c2cc(CNCCCN3CCOCC3)ccc21	.	.	.	10.0	.	.
C=CCOc1ccccc1CN1CCC(n2nccc2NC(=O)c2ccccc2)CC1	.	.	.	3.6	.	.
COc1ccc(OC)c2c(C)cc(N3CCCN(C)CC3)nc12	1.1	2.5	1.6	3.2	7.7	1
Cc1cc(C(=O)N/N=C/C=C/c2cccc([N+](=O)[O-])c2)n[nH]1	-2.0	6.2	5.8	-10.1	56.9*	0.9
CN(C(=O)c1ccc(OC2CCN(CCc3ccccc3)CC2)cc1)C1CCOCC1	-1.6	3.4	23.0	-2.4	-1.6	0.8
Cc1cc2nc(C3CCN(C(=S)NCCCOC(C)C)CC3)[nH]c2cc1C	-0.5	6.9	20.8	14.6	-2.8	0.8
